The source made the active and inactive calls. No cut-off for these calls is given here.
Legend:
Mus musculus [1] = test: Antidepressant activity in CD1 mouse assessed as decrease in immobility time at 0.2 mg/kg, ip after 15 mins by forced swim test relative to vehicle-treated control; type: functional, organism-based; parameters: dose 0.2 mg/kg
Summary of the method: (§1)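 Mouse forced swimming test with immobility time as the read-out. Single ip doses were 0.012, 0.025, 0.05, 0.2 or 0.5 mg/kg, with fluoxetine 20 mg/kg ip as reference. Results are compared against vehicle-treated mice and given as means ± SEMs of 8–9 animals.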

[2] = target: T1, 5-hydroxytryptamine receptor 1A (Homo sapiens, UniProt P08908); test: Displacement of [3H]8-OH-DPAT from human 5HT1A receptor expressed in HeLa cells after 30 mins; type: cell-based
T1 sequence (P08908 whole entry): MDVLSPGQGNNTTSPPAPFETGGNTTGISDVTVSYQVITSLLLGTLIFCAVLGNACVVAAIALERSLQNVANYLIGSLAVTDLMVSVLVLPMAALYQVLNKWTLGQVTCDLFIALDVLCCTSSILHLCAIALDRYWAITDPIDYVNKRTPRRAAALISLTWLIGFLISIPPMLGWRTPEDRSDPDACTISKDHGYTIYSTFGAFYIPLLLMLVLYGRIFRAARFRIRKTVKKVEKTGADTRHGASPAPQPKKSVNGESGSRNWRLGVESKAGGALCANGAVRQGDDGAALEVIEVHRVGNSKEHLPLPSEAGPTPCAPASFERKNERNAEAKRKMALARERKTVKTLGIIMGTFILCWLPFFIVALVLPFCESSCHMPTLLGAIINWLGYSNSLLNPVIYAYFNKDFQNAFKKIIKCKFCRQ
Summary of the method: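 pKi is derived from displacement of [3H]-8-OH-DPAT binding at human cloned 5-HT1A receptor. Values are means ± SEMs of 3–6 separate experiments.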

[3] = target: T2, Alpha-2C adrenergic receptor (Homo sapiens) (UniProt P18825); test: Agonist activity at human alpha2C adrenoceptor expressed in CHO cells assessed as extracellular acidification measured after 4 mins by cytosensor microphysiometric analysis relative to control; type: functional, cell-based
T2 sequence (whole entry): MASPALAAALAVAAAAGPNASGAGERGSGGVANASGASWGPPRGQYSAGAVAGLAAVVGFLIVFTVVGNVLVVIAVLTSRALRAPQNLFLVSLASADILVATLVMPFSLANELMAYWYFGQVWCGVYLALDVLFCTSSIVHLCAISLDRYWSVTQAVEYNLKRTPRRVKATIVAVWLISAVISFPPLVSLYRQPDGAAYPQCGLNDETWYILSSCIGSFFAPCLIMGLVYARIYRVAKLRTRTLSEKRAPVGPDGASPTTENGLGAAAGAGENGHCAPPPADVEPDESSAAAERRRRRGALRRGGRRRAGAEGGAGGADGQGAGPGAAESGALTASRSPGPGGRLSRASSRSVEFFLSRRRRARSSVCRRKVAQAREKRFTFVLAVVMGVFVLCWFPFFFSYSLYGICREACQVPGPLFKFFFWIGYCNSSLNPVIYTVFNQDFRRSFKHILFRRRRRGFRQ
Summary of the method: (§2)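 Binding and functional assays run on CHO cells expressing recombinant human α2-AR subtypes. Functional read-outs are agonist potency (pEC50) with intrinsic activity (ia), or antagonist pKb. Affinity is reported as pKi. Values are means ± SEMs of 3–6 separate experiments.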

Mus musculus [4] = test: Antidepressant activity in CD1 mouse assessed as decrease in immobility time at 0.012 mg/kg, ip after 15 mins by forced swim test relative to vehicle-treated control; type: functional, organism-based; parameters: dose 0.012 mg/kg; summary of the method: as §1
Mus musculus [5] = test: Antidepressant activity in CD1 mouse assessed as decrease in immobility time at 0.025 mg/kg, ip after 15 mins by forced swim test relative to vehicle-treated control; type: functional, organism-based; parameters: dose 0.025 mg/kg; summary of the method: as §1
Mus musculus [6] = test: Antidepressant activity in CD1 mouse assessed as decrease in immobility time at 0.5 mg/kg, ip after 15 mins by forced swim test relative to vehicle-treated control; type: functional, organism-based; parameters: dose 0.5 mg/kg; summary of the method: as §1
Mus musculus [7] = test: Antidepressant activity in CD1 mouse assessed as decrease in immobility time at 0.05 mg/kg, ip after 15 mins by forced swim test relative to vehicle-treated control; type: functional, organism-based; parameters: dose 0.05 mg/kg; summary of the method: as §1
[8] = target: T3, Alpha-2A adrenergic receptor (Homo sapiens) (UniProt P08913); details: CHO
T3 sequence (whole entry): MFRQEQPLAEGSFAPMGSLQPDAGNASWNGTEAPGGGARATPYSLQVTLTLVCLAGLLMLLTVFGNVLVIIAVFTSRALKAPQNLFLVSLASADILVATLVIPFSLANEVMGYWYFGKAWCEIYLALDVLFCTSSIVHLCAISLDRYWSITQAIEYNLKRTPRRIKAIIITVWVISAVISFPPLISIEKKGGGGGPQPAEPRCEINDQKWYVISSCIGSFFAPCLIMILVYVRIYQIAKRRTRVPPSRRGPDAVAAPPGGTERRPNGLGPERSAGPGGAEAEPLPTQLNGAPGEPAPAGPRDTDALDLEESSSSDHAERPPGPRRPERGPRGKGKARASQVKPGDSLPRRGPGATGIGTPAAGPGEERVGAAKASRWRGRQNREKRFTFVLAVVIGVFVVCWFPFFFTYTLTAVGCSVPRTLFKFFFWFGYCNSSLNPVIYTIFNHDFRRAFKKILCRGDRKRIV

[9] = target: T4, 5-hydroxytryptamine receptor 1A (Homo sapiens) (UniProt P08908); details: HeLa
T4 sequence (whole entry): T1 sequence (P08908 whole entry)

[10] = target: T5, Alpha-2B adrenergic receptor (Homo sapiens) (UniProt P18089); details: CHO
T5 sequence (whole entry): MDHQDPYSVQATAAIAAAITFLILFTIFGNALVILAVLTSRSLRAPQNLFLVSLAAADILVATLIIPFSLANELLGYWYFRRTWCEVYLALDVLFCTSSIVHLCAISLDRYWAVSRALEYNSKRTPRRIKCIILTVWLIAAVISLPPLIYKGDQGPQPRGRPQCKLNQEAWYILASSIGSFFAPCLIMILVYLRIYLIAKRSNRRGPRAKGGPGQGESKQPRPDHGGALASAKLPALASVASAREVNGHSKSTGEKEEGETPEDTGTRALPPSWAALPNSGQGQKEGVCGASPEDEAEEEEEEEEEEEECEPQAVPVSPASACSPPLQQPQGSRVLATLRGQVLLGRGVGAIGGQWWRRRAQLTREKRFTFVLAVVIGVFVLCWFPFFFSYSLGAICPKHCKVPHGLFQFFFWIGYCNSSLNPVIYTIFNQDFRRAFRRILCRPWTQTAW

Mus musculus [11] = test: Effect on morphine-dependence in CD1 mouse assessed as decrease in naloxone-precipitated rearing at 0.025 mg/kg, ip administered acutely 15 mins prior to naloxone challenge relative to vehicle-treated control; type: functional, organism-based; parameters: dose 0.025 mg/kg
Summary of the method: (§3)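 Expression of morphine dependence in mice, tested with a single acute ip dose (racemate 0.05 mg/kg, enantiomers 0.025 mg/kg). Withdrawal was precipitated by naloxone in control and morphine-treated mice. Scored signs were jumping frequency and somatic signs (rearing, forepaw tremors, teeth chatter). Groups were compared with vehicle and with the morphine group.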

Mus musculus [12] = test: Effect on morphine-dependence in CD1 mouse assessed as decrease in naloxone-precipitated rearing at 0.025 mg/kg, ip administered chronically 15 mins prior to each morphine challenge relative to vehicle-treated control; type: functional, organism-based; parameters: dose 0.025 mg/kg
Summary of the method: as §3, with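 “Acquisition” for “Expression”, “repeated” for “a single acute”, “dosing” for “dose”, “naloxone.” for “naloxone in control and morphine-treated mice.”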

Mus musculus [13] = test: Effect on morphine-dependence in CD1 mouse assessed as decrease in naloxone-precipitated forepaw tremors at 0.025 mg/kg, ip administered chronically 15 mins prior to each morphine challenge relative to vehicle-treated control; type: functional, organism-based; parameters: dose 0.025 mg/kg
Summary of the method: as §3, with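 “Acquisition” for “Expression”, “repeated” for “a single acute”, “dosing” for “dose”, “naloxone.” for “naloxone in control and morphine-treated mice.”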

Mus musculus [14] = test: Antidepressant activity in CD1 mouse assessed as decrease in immobility time at 0.025 mg/kg, ip administered 15 mins prior to coadministration with yohimbine measured after 15 mins by forced swim test relative to vehicle-treated control; type: functional, organism-based; parameters: dose 0.025 mg/kg
Summary of the method: (§4)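 Forced swimming test in mice using 0.025 mg/kg ip test dose. It was combined with the 5-HT1A antagonist WAY 100635 (0.1 mg/kg, sc) or with the α2 antagonist yohimbine (1.250 mg/kg, ip). Each antagonist was also given alone. Immobility time is the read-out, given as means ± SEMs of 7–8 animals.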

Mus musculus [15] = test: Effect on morphine-dependence in CD1 mouse assessed as decrease in naloxone-precipitated jumping at 0.025 mg/kg, ip administered acutely 15 mins prior to naloxone challenge relative to vehicle-treated control; type: functional, organism-based; parameters: dose 0.025 mg/kg; summary of the method: as §3
[16] = target: T6, Alpha-2A adrenergic receptor (Homo sapiens, UniProt P08913); test: Displacement of [3H]RX821002 from human alpha2A adrenoceptor expressed in CHO cells after 30 mins by scintillation counting; type: cell-based; summary of the method: as §2
T6 sequence (P08913 whole entry): T3 sequence (whole entry)

Mus musculus [17] = test: Effect on morphine-dependence in CD1 mouse assessed as decrease in naloxone-precipitated jumping at 0.025 mg/kg, ip administered chronically 15 mins prior to each morphine challenge relative to vehicle-treated control; type: functional, organism-based; parameters: dose 0.025 mg/kg
Summary of the method: as §3, with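 “Acquisition” for “Expression”, “repeated” for “a single acute”, “dosing” for “dose”, “naloxone.” for “naloxone in control and morphine-treated mice.”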

Mus musculus [18] = test: Antidepressant activity in CD1 mouse assessed as decrease in immobility time at 0.025 mg/kg, ip administered 30 mins prior to coadministration with WAY100635 measured after 15 mins by forced swim test relative to vehicle-treated control; type: functional, organism-based; parameters: dose 0.025 mg/kg; summary of the method: as §4
[19] = target: T7, Alpha-2C adrenergic receptor (Homo sapiens, UniProt P18825); test: Agonist activity at human alpha2C adrenoceptor expressed in CHO cells assessed as extracellular acidification measured after 4 mins by cytosensor microphysiometric analysis; type: functional, cell-based; summary of the method: as §2
T7 sequence (P18825 whole entry): T2 sequence (whole entry)

[20] = target: T7, Alpha-2C adrenergic receptor; test: Displacement of [3H]RX821002 from human alpha2C adrenoceptor expressed in CHO cells after 30 mins by scintillation counting; type: cell-based; summary of the method: as §2
Mus musculus [21] = test: Effect on morphine-dependence in CD1 mouse assessed as decrease in naloxone-precipitated teeth chatter at 0.025 mg/kg, ip administered acutely 15 mins prior to naloxone challenge relative to vehicle-treated control; type: functional, organism-based; parameters: dose 0.025 mg/kg; summary of the method: as §3
Mus musculus [22] = test: Effect on morphine-dependence in CD1 mouse assessed as decrease in naloxone-precipitated forepaw tremors at 0.025 mg/kg, ip administered acutely 15 mins prior to naloxone challenge relative to vehicle-treated control; type: functional, organism-based; parameters: dose 0.025 mg/kg; summary of the method: as §3
Mus musculus [23] = test: Effect on morphine-dependence in CD1 mouse assessed as decrease in naloxone-precipitated teeth chatter at 0.025 mg/kg, ip administered chronically 15 mins prior to each morphine challenge relative to vehicle-treated control; type: functional, organism-based; parameters: dose 0.025 mg/kg
Summary of the method: as §3, with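 “Acquisition” for “Expression”, “repeated” for “a single acute”, “dosing” for “dose”, “naloxone.” for “naloxone in control and morphine-treated mice.”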

[24] = target: T8, Alpha-2B adrenergic receptor (Homo sapiens, UniProt P18089); test: Agonist activity at human alpha2B adrenoceptor expressed in CHO cells assessed as extracellular acidification measured after 4 mins by cytosensor microphysiometric analysis
T8 sequence (P18089 whole entry): T5 sequence (whole entry)

[25] = target: T8, Alpha-2B adrenergic receptor; test: Displacement of [3H]RX821002 from human alpha2B adrenoceptor expressed in CHO cells after 30 mins by scintillation counting; type: cell-based; summary of the method: as §2
Mus musculus [26] = test: Antidepressant activity in CD1 mouse assessed as decrease in immobility time at 20 mg/kg, ip after 15 mins by forced swim test relative to vehicle-treated control; type: functional, organism-based; parameters: dose 20 mg/kg; summary of the method: as §1

For C=CCc1ccccc1OC(C)C1=NCCN1 (racemic) [ALLYPHENYLINE], the Activity (Mus musculus [1]) was “Active”, the Ki [2] was 28.2 nM and the Intrinsic activity [3] was 0.9. The Activity (Mus musculus [4]) was “inactive”, the Activity (Mus musculus [5]) was “Active” and the Activity (Mus musculus [6]) was “inactive”. The Activity (Mus musculus [7]) was “Active”, the pKb [8] was 7.4 and the pD2 [9] was 6.86. For the same compound, the pEC50 [10] was “inactive”.

In the case of C[C@@H](Oc1ccccc1CC1CC1)C1=NCCN1, the Ki [2] is reported as 39.8 nM, the Activity (Mus musculus [11]) is reported as “Active” and the Intrinsic activity [3] is reported as 0.75. For the same compound, the Activity (Mus musculus [12]) was “Active”, the Activity (Mus musculus [13]) was “Active” and the Activity (Mus musculus [14]) was “inactive”. For the same compound, the Activity (Mus musculus [15]) was “Active”, the Ki [16] was 44.7 nM and the Activity (Mus musculus [17]) was “Active”. For the same compound, the Activity (Mus musculus [18]) was “inactive”, the EC50 [19] was 316 nM and the Ki [20] was 234 nM. For the same compound, the Activity (Mus musculus [21]) was “Active”, the Activity (Mus musculus [22]) was “Active” and the Activity (Mus musculus [23]) was “Active”. For the same compound, the EC50 [24] was 3980 nM and the Ki [25] was 339 nM.

With C=CCc1ccccc1O[C@@H](C)C1=NCCN1 the Ki [2] was 35.5 nM, the Intrinsic activity [3] was 0.9 and the Activity (Mus musculus [14]) was “inactive”. The pKb [8] was 7.8, the Activity (Mus musculus [18]) was “inactive” and the pD2 [9] was 7.19.

CNCCC(Oc1ccc(C(F)(F)F)cc1)c1ccccc1 (stereo not given) was tested, and the Activity (Mus musculus [26]) was “Active”.

Clc1cccc(Cl)c1N=C1NCCN1 [CLONIDINE] gave a Ki [2] of 3240 nM.

Source: ChEMBL document CHEMBL2086372 (ACS Med Chem Lett, 2012)
